Molecular target: T1, NAD-dependent protein deacetylase sirtuin-2 (Homo sapiens, UniProt Q8IXJ6)
T1 sequence (Q8IXJ6 whole entry): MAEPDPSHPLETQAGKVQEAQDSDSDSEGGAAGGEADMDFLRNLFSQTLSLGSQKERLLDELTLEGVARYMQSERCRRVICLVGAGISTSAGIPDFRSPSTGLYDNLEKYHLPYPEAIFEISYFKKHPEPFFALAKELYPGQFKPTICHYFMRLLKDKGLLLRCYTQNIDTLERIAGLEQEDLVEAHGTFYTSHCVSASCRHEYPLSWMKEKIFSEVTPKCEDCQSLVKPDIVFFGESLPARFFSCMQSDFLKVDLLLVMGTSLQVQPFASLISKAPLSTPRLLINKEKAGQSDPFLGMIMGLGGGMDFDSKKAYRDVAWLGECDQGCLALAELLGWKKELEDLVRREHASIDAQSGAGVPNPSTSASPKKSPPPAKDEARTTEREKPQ
Experiment: Inhibition of recombinant GST-tagged SIRT2 at 200 uM after 1 hr by Fluor de Lys-based fluorescence assay
In short: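 Single-point Fluor de Lys test at 200 μM: GST-SIRT1 (40 μM KI177 substrate) or GST-SIRT2 (138 μM KI179 substrate), 500 μM NAD+, BSA-supplemented buffer, 5 min rt preincubation, enzyme-started 1 h at 37 °C. Developer with 2 mM nicotinamide 45 min 37 °C; fluorescence ex 355/em 460 nm. Percent inhibition ± standard deviation.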

CC(=S)NCCCC[C@H](NC(=O)[C@H](N)Cc1ccccc1)C(=O)N[C@@H](C)C(=O)O
Inhibition: 22.4%

CC(=S)NCCCC[C@H](NC(=O)OCc1ccccc1)C(=O)NC1CCCCC1
Inhibition: 57.2%

CC(=S)NCCCC[C@H](N)C(=O)N[C@@H](C)C(=O)O
Inhibition: 2%
